The values that follow come from ChEMBL document CHEMBL1145640 (Bioorg Med Chem Lett, 2008).

Activity calls are given as the source filed them.

For data set [1], the target named is Glutamate receptor ionotropic, NMDA 2B (Rattus norvegicus) (UniProt Q00960). Kind of data set: Displacement of [3H]ifenprodil from rat brain membrane NR2B receptor relative to ifenprodil. (In general: Loss of bound radioactivity is the signal in a displacement assay; it reports binding, not function.)
Data set [2] can be described thus: Stability in frogs Ringer buffer in presence of N-acetyl cysteine methyl ester by HPLC. Format: physicochemical. Particulars: frog's Ringer buffer with N-acetyl cysteine methyl ester. The gist of the method: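 Half-life in frog's Ringer buffer, pH 7.4, followed by HPLC peak-area decrease over time in presence of excess N-acetyl cysteine methyl ester; NACME and compound levels varied per run (mM range); reactivity also expressed in relative terms.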

Data set [3] in a line: Stability in frogs Ringer buffer by HPLC. Particulars: frog's Ringer buffer. In kind it is physicochemical.
Data set [4] addresses Glutamate receptor ionotropic, NMDA 2B (Rattus norvegicus, UniProt Q00960). The data set is described as follows: Displacement of [3H]ifenprodil from rat brain membrane NR2B receptor.
The target of data set [5] is T1, Glutamate NMDA receptor; GRIN1/GRIN2A (Homo sapiens, UniProt Q05586+Q12879). Kind of data set: Inhibition of NR1/NR2A receptor expressed in xenopus oocytes assessed as effect on L-glutamate and glycine-induced current response. In kind it is cell-based, Oocyte.
Data set [6] deals with T2, Glutamate NMDA receptor; GRIN1/GRIN2B (Homo sapiens, UniProt Q05586+Q13224). The data set is described as follows: Inhibition of N-terminal domain truncated NR1/NR2B receptor expressed in xenopus oocytes assessed as effect on L-glutamate and glycine-induced current response. Format: cell-based, Oocyte.
Data set [7] deals with T1, Glutamate NMDA receptor; GRIN1/GRIN2A. Kind of data set: Activity at NR1/NR2A receptor expressed in xenopus oocytes assessed as effect on L-glutamate and glycine-induced current response. In kind it is cell-based, Oocyte.
The target in data set [8] is T2, Glutamate NMDA receptor; GRIN1/GRIN2B. The data set is described as follows: Inhibition of NR1/NR2B receptor expressed in xenopus oocytes assessed as effect on L-glutamate and glycine-induced current response relative to ifenprodil. In kind it is cell-based. Particulars: Oocyte. In short, it runs like this:
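Two-electrode voltage clamp on Xenopus oocytes expressing wild-type NR1/NR2B. Currents evoked by saturating L-glutamate plus glycine, 100 µM each; compound applied during the NMDA response and change in current size measured.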

For data set [9] the target is unchanged. The data set is described as follows: Inhibition of NR1/NR2B receptor expressed in xenopus oocytes assessed as effect on L-glutamate and glycine-induced current response. Format: cell-based, Oocyte. In short, it runs like this: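 Two-electrode voltage clamp on Xenopus oocytes expressing wild-type NR1/NR2B receptors. NMDA currents were evoked with saturating L-glutamate plus glycine. The compound was applied during an ongoing NMDA response, and the change in current amplitude it induced was measured.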

Data set [10] addresses T1, Glutamate NMDA receptor; GRIN1/GRIN2A. Kind of data set: Activity at NR1/NR2A receptor expressed in xenopus oocytes assessed as Inhibition of L-glutamate and glycine-induced current response at 100 uM. In kind it is cell-based. Conditions: Oocyte.
Data set [11] addresses T2, Glutamate NMDA receptor; GRIN1/GRIN2B. The data set is described as follows: Inhibition of N-terminal domain truncated NR1/NR2B receptor expressed in xenopus oocytes assessed as effect on L-glutamate and glycine-induced current response upto 100 uM. In kind it is cell-based. Particulars: Oocyte.
Data set [12] has the same target. The data set is described as follows: Inhibition of NR1/NR2B receptor expressed in xenopus oocytes assessed as effect on L-glutamate and glycine-induced current response at 10 uM. Format: cell-based. Particulars: Oocyte.

Glutamate receptor ionotropic, NMDA 2B (Rattus norvegicus), sequence (Q00960 27-1482 limits assumed): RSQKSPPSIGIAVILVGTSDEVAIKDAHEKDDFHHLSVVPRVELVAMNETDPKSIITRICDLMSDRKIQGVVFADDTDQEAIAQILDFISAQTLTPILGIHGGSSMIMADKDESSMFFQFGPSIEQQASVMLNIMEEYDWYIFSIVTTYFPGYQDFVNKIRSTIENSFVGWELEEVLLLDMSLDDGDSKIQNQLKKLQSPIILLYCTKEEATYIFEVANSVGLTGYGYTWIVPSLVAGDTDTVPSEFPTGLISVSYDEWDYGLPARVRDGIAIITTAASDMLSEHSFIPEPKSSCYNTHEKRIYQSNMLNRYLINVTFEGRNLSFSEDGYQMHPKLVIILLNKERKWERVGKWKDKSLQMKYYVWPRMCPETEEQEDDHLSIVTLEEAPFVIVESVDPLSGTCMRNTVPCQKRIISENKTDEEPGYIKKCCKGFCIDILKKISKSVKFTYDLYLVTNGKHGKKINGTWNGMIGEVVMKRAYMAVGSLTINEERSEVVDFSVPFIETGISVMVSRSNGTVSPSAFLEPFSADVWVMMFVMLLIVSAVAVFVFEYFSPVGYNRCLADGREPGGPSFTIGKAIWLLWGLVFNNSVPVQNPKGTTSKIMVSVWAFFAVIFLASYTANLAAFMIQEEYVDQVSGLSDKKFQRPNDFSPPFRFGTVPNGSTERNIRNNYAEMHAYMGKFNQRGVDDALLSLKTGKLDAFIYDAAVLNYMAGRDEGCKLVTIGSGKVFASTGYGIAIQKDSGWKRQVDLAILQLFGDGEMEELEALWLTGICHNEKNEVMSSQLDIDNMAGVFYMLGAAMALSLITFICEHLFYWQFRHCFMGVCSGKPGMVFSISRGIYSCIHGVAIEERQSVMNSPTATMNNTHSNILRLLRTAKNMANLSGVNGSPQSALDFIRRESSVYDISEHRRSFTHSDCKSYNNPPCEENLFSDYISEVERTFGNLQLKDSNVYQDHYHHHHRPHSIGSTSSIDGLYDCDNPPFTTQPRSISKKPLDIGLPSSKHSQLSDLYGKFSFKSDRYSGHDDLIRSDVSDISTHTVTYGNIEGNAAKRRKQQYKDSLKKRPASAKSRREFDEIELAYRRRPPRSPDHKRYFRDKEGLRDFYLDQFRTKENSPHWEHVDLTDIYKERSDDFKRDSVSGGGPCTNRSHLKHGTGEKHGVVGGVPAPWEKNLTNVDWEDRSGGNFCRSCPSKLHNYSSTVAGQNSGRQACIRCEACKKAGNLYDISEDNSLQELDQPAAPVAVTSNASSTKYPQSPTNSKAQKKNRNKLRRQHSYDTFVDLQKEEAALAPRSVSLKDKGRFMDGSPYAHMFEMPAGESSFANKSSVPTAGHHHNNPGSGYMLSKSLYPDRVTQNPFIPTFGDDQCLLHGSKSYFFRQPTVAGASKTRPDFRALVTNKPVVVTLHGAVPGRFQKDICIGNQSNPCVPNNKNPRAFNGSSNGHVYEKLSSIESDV
Glutamate receptor ionotropic, NMDA 2B, sequence (Q00960 whole entry): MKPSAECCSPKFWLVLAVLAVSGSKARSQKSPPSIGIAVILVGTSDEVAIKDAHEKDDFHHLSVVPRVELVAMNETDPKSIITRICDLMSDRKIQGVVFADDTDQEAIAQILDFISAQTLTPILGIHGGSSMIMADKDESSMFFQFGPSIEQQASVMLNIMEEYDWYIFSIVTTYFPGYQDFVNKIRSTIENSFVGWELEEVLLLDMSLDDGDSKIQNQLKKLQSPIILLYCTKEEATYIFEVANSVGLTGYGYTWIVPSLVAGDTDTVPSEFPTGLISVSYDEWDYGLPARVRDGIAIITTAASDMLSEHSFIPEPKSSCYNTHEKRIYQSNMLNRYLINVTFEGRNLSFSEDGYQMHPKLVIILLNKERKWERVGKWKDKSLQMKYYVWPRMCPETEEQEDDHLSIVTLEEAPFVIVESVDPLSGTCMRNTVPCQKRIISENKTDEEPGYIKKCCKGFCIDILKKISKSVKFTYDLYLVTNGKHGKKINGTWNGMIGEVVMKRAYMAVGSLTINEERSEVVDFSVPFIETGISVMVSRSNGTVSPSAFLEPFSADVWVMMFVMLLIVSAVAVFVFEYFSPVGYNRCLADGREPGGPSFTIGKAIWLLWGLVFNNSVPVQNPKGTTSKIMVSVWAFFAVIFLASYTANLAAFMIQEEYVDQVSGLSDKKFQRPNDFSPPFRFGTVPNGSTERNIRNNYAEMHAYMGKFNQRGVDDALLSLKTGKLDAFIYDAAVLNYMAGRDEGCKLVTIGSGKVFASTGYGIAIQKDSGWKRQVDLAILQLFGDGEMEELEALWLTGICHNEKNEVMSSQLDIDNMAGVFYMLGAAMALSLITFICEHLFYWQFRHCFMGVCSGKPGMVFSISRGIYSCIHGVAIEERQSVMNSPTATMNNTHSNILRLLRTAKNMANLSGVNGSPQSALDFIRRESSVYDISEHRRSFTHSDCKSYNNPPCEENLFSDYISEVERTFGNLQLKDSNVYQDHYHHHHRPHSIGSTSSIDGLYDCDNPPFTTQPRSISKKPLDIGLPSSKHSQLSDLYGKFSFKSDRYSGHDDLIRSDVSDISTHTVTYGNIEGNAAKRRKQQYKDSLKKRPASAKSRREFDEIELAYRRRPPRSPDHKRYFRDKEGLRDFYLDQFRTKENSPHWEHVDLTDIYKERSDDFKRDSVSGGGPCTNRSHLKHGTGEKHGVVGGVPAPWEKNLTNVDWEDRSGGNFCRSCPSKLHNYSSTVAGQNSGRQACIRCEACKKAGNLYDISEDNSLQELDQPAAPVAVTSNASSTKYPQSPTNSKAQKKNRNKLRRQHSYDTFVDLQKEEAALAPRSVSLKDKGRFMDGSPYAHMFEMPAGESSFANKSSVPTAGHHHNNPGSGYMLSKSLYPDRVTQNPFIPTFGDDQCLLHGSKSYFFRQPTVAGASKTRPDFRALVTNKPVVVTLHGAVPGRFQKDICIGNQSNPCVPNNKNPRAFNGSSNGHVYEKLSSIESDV

Consider `C=C(CN1CCC(Cc2ccccc2)CC1)C(=O)c1ccc([N+](=O)[O-])cc1`, for which the Ratio in [1] was determined as 23. The half-life (as a rule, the time needed for the level to fall by half in the phase considered) in data set [2] was 62 min; in data set [3], 300 min. The inhibition constant Ki (in general, a dissociation constant, usually derived from enzyme kinetics or from competition with a known ligand) in data set [4] amounted to 248 nM.
For the compound `CC(C(O)c1ccc(N)cc1)N1CCC(Cc2ccccc2)CC1` (racemic; erythro) [listing 1 of 2 here], in data set [1], the Ratio stood at 8.8.
On to `O=C(CN1CCC(Cc2ccc(N=C=S)cc2)CC1)c1ccc(O)cc1`, for which, in data set [1], the Ratio is 22. Besides, the values for the half-life in data set [2] and in [3] were 23 min and over 1440 min, respectively. Also, the IC50 (commonly the midpoint of a concentration-inhibition curve) came to 16 µM in data set [5], 570 µM in data set [6] and 16 µM in data set [9]. In addition, the EC50 – broadly, the concentration at which the effect is half-maximal – in [7] was over 100 µM. Further, the affinity in [4], expressed as Ki, was 245 nM. For the same compound, in data set [8], the Ratio IC50 turned out to be 145.
Regarding `CC(C(=O)c1ccc(NC(=O)CCl)cc1)N1CCC(Cc2ccccc2)CC1` (stereo not given), the Ratio in data set [1] came out at 45. Moreover, the half-life in data set [2] is 114 min; in data set [3], over 1440 min. Moreover, the results for the half-maximal inhibitory concentration (IC50) in data set [6] and in data set [9] were 230 µM and 14 µM, respectively. Besides, the 50% effective concentration (EC50) in data set [7] is over 100 µM. This compound also displayed an inhibitory constant (Ki) in data set [4] of 493 nM. Besides, in data set [10], the inhibition (usually the change of the read-out against control, counted positive when it falls) was 25%. Also, the Ratio IC50 in [8] worked out at 130.
For the compound `Oc1ccc(C(O)CN2CCC(Cc3ccccc3)CC2)cc1` (stereo not given), in data set [1], the Ratio worked out at 16. In data set [4], this compound displayed an inhibition constant Ki of 62 nM.
Take `CC(C(O)c1ccc(N)cc1)N1CCC(Cc2ccccc2)CC1` (racemic; threo) [listing 1 of 2 here]: the Ratio in data set [1] was determined as 27.
As to `C=C(CN1CCC(Cc2ccccc2)CC1)C(=O)c1ccc(OC)cc1`, the outcome in data set [11] was inactive. The Ratio in data set [1] stood at 48. Moreover, the half-life in data set [2] is 7 min; in [3], 300 min. The EC50 in data set [7] was over 100 µM. In [4], this compound registered a Ki of 527 nM. Besides, in data set [10], the inhibition came out at 11%. In [8], the Ratio IC50 was determined as 640. Further, the half-maximal inhibitory concentration (IC50) in data set [9] was 70 µM.
On to `CC(C(O)c1ccc(N)cc1)N1CCC(Cc2ccccc2)CC1` (racemic; erythro) [listing 2 of 2 here], for which the inhibition constant (Ki) in data set [4] turned out to be 97 nM.
`CC(C(O)c1ccc(N)cc1)N1CCC(Cc2ccccc2)CC1` (racemic; threo) [listing 2 of 2 here] came in with a Ki in data set [4] of 300 nM.
For the compound `CC(C(=O)c1ccc(N=C=S)cc1)N1CCC(Cc2ccccc2)CC1` (stereo not given), in data set [1], the Ratio worked out at 62. In addition, the figures for the half-life in [2] and in [3] were 3.24 min and 1200 min, respectively. The inhibition in data set [12] worked out at 8%. The Ki in data set [4] worked out at 679 nM.
As for `O=C(CN1CCC(Cc2ccccc2)CC1)c1ccc(O)cc1`, in [1], the Ratio was 13. The affinity in data set [4] corresponds to a Ki of 141 nM.
For the compound `CC(C(=O)c1ccc(N)cc1)N1CCC(Cc2ccccc2)CC1` (stereo not given), the Ratio in [1] was determined as 1. The compound also showed a Ki in data set [4] of 58 nM.
Consider `O=C(CN1CCC(Cc2ccc([N+](=O)[O-])cc2)CC1)c1ccc(O)cc1`, for which the Ratio in data set [1] is 18. The same compound registered a Ki in data set [4] of 200 nM.
For `CC(=O)Nc1ccc(C(=O)C(C)N2CCC(Cc3ccccc3)CC2)cc1` (stereo not given), the Ratio in data set [1] was 10. Besides, in [4], the inhibitory constant (Ki) is 107 nM.
